ChEMBL document CHEMBL3526107, “In vivo-formed versus preformed metabolite kinetics of trans-resveratrol-3-sulfate and trans-resveratrol-3-glucuronide” (Drug Metab Dispos, 2012)
One block for each compound: values may come before it.

Assays:
Assay type in all cases: ADME, organism-based
[1] = AUC (0 to infinity) in C57BL/6 mouse at 3.5 mg/kg administered intraarterially by LC-MS/MS analysis; set-up: time infinity, dose 3.5 mg/kg, route intra-arterial; conditions: plasma
Outline: (§1)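 Single 3.5 mg/kg intraarterial bolus in saline via carotid cannula to fasted male C57BL/6 mice; n = 4. Blood (20 µl) is drawn serially over 2.5–600 min and at 24 h. Plasma with ascorbic acid is precipitated with methanol containing acetaminophen IS, then quantified by negative-mode LC-MS/MS. Noncompartmental parameters: trapezoidal AUC, Cl = Dose/AUC0-inf, Vss = Cl×MRT0-inf, t1/2 = 0.693/terminal slope.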

[2] = Terminal half life in C57BL/6 mouse at 3.5 mg/kg administered intraarterially by LC-MS/MS analysis; set-up: dose 3.5 mg/kg, route intra-arterial; conditions: in vivo, read-out: beta t1/2; outline: as §1
[3] = Tmax in C57BL/6 mouse at 3.5 mg/kg administered intraarterially by LC-MS/MS analysis; set-up: dose 3.5 mg/kg, route intra-arterial; conditions: in vivo; outline: as §1
[4] = AUC (0 to t) in C57BL/6 mouse at 3.5 mg/kg administered intraarterially by LC-MS/MS analysis; set-up: dose 3.5 mg/kg, route intra-arterial; conditions: plasma; outline: as §1
[5] = Volume of distribution at steady state in C57BL/6 mouse at 3.5 mg/kg administered intraarterially by LC-MS/MS analysis; set-up: dose 3.5 mg/kg, route intra-arterial; conditions: in vivo, read-out: Vdss; outline: as §1
[6] = Cmax in C57BL/6 mouse at 3.5 mg/kg administered intraarterially by LC-MS/MS analysis; set-up: dose 3.5 mg/kg, route intra-arterial; conditions: in vivo; outline: as §1
[7] = Clearance in C57BL/6 mouse at 3.5 mg/kg administered intraarterially by LC-MS/MS analysis; set-up: dose 3.5 mg/kg, route intra-arterial; conditions: in vivo; outline: as §1
[8] = Volume of distribution at steady state in C57BL/6 mouse at 5 mg/kg administered intraarterially by LC-MS/MS analysis; set-up: dose 5 mg/kg, route intra-arterial; conditions: in vivo, read-out: Vdss
Outline: (§2)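 Carotid-cannulated male C57BL/6 mice, food withheld for the first 10 h, dosed at 5 mg/kg intraarterially in saline; n = 4. Serial plasma samples taken 2.5–600 min are analysed by LC-MS/MS in negative ESI mode after methanol precipitation with acetaminophen as IS. Noncompartmental analysis uses linear trapezoidal AUC, with Cl = Dose/AUC0-inf, Vss = Cl×MRT, and t1/2 = 0.693/k.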

[9] = AUC (0 to infinity) in C57BL/6 mouse at 5 mg/kg administered intraarterially by LC-MS/MS analysis; set-up: time infinity, dose 5 mg/kg, route intra-arterial; conditions: plasma; outline: as §2
[10] = Tmax in C57BL/6 mouse at 5 mg/kg administered intraarterially by LC-MS/MS analysis; set-up: dose 5 mg/kg, route intra-arterial; conditions: in vivo; outline: as §2
[11] = Cmax in C57BL/6 mouse at 5 mg/kg administered intraarterially by LC-MS/MS analysis; set-up: dose 5 mg/kg, route intra-arterial; conditions: in vivo; outline: as §2
[12] = Terminal half life in C57BL/6 mouse at 5 mg/kg administered intraarterially by LC-MS/MS analysis; set-up: dose 5 mg/kg, route intra-arterial; conditions: in vivo, read-out: beta t1/2; outline: as §2
[13] = Clearance in C57BL/6 mouse at 5 mg/kg administered intraarterially by LC-MS/MS analysis; set-up: dose 5 mg/kg, route intra-arterial; conditions: in vivo; outline: as §2
[14] = AUC (0 to t) in C57BL/6 mouse at 5 mg/kg administered intraarterially by LC-MS/MS analysis; set-up: dose 5 mg/kg, route intra-arterial; conditions: plasma; outline: as §2
[15] = AUC (0 to infinity) in C57BL/6 mouse at 15 mg/kg administered intraarterially by LC-MS/MS analysis; set-up: time infinity, dose 15 mg/kg, route intra-arterial; conditions: plasma
Outline: (§3)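 Male C57BL/6 mice (20–25 g), fasted for the first 10 h of sampling. Single 15 mg/kg bolus in 20% 2-hydroxypropyl-β-cyclodextrin in saline via carotid artery cannula. Serial 20 µl blood draws from 2.5 to 600 min, plus 24 h; n = 5. Plasma is methanol-precipitated (acetaminophen IS) and run on negative-ESI LC-MS/MS. Noncompartmental analysis: linear trapezoidal AUC, Cl = Dose/AUC0-inf, Vss = Cl×MRT, t1/2 = 0.693/k.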

[16] = Tmax in C57BL/6 mouse at 15 mg/kg administered intraarterially by LC-MS/MS analysis; set-up: dose 15 mg/kg, route intra-arterial; conditions: in vivo; outline: as §3
[17] = Terminal half life in C57BL/6 mouse at 15 mg/kg administered intraarterially by LC-MS/MS analysis; set-up: dose 15 mg/kg, route intra-arterial; conditions: in vivo, read-out: beta t1/2; outline: as §3
[18] = Cmax in C57BL/6 mouse at 15 mg/kg administered intraarterially by LC-MS/MS analysis; set-up: dose 15 mg/kg, route intra-arterial; conditions: in vivo; outline: as §3
[19] = Volume of distribution at steady state in C57BL/6 mouse at 15 mg/kg administered intraarterially by LC-MS/MS analysis; set-up: dose 15 mg/kg, route intra-arterial; conditions: in vivo, read-out: Vdss; outline: as §3
[20] = AUC (0 to t) in C57BL/6 mouse at 15 mg/kg administered intraarterially by LC-MS/MS analysis; set-up: dose 15 mg/kg, route intra-arterial; conditions: plasma; outline: as §3
[21] = Clearance in C57BL/6 mouse at 15 mg/kg administered intraarterially by LC-MS/MS analysis; set-up: dose 15 mg/kg, route intra-arterial; conditions: in vivo; outline: as §3

AUC(0-inf) [1]: 11.8 µM·h
half-life [2]: 4.54 h
Tmax [3]: 2.5 min
AUC(0-t) [4]: 10.8 µM·h
Vd [5]: 4.55 L/kg
Cmax [6]: 27.8 µM
clearance [7]: 13.8 mL/min/kg
SMILES: O=C(O)[C@H]1O[C@@H](Oc2cc(O)cc(/C=C/c3ccc(O)cc3)c2)[C@H](O)[C@@H](O)[C@@H]1O

Vd [8]: 6.37 L/kg
AUC(0-inf) [9]: 4.26 µM·h
Tmax [10]: 2.5 min
Cmax [11]: 14.8 µM
half-life [12]: 2.13 h
clearance [13]: 76.3 mL/min/kg
AUC(0-t) [14]: 4.05 µM·h
SMILES: O=S(=O)(O)Oc1cc(O)cc(/C=C/c2ccc(O)cc2)c1

AUC(0-inf) [15]: 9.85 µM·h
Tmax [16]: 2.5 min
half-life [17]: 3.18 h
Cmax [18]: 15.3 µM
Vd [19]: 37.6 L/kg
AUC(0-t) [20]: 8.5 µM·h
clearance [21]: 119 mL/min/kg
SMILES: Oc1ccc(/C=C/c2cc(O)cc(O)c2)cc1 [RESVERATROL]
